For data set [1], the system named is Hepatocyte. Briefly: Inhibition of cholesterol synthesis in rat hepatocytes. In kind it is functional, cell-based. The procedure, abridged: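 Frozen rat hepatocytes on collagen-coated wells, 10^5 cells/well, grown 24 h in DMEM/10% FBS/10 mM HEPES. Compound preincubation 4 h, then 1 µCi/mL 14C acetic acid for 4 h more.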
Data set [2] concerns L6. Briefly: Inhibition of cholesterol synthesis in rat L6 cells. In kind it is functional, cell-based.
Data set [3] relates to Syrian golden hamster. Briefly: Inhibition of cholesterol synthesis in Goldern Syrian hamster blood at 10 mg/kg, po after 2 to 4 hrs relative to control. The settings on record: Mesocricetus auratus, read-out: Inhibition. Type of data set: functional. In outline: (§1)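 Hamsters on chow with 2.5% cholestyramine from 3 days prior; oral gavage of vehicle or compound (10 mpk), n = 8/group. At 2 h (2–4 h arm) or 4 h (4–6 h arm) postdose, i.p. 80 µCi 14C sodium acetate in 0.9% NaCl; euthanized 2 h later, cardiac blood, plasma saponified and extracted, 14C cholesterol counted; % change vs untreated controls.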

Data set [4] concerns Syrian golden hamster. Briefly: Inhibition of cholesterol synthesis in Golden Syrian hamster blood at 10 mg/kg, po after 4 to 6 hrs relative to control. Type of data set: functional. The settings on record: Mesocricetus auratus, read-out: Inhibition. In outline:
as §1

For data set [5], the system named is Cavia porcellus. Briefly: Reduction of LDL level in chow fed Hartley guinea pig serum at 10 mg/kg/day, po for 7 days relative to rosuvastatin. In kind it is functional, Hartely. Details: scale not given: the % may be the effect or the level left. The settings on record: in the assay text read “20 mg/kg/day” for “10 mg/kg/day”. In outline: (§2)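 Male Hartley guinea pigs (300–500 g) on chow diet 5025, acclimated ≥1 week; vehicle or compound suspension by daily oral gavage at 10 or 20 mpk (n = 8/group) for 7 days; sacrificed 2 h after final dose; LDL cholesterol as mean % change from vehicle group.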

Data set [6] can be described thus: Lipophilicity, log P of the compound. In kind it is physicochemical. The settings on record: octanol/water.
Data set [7] deals with T1, 3-hydroxy-3-methylglutaryl-coenzyme A reductase (Rattus norvegicus, UniProt P51639).
T1 sequence (P51639 whole entry): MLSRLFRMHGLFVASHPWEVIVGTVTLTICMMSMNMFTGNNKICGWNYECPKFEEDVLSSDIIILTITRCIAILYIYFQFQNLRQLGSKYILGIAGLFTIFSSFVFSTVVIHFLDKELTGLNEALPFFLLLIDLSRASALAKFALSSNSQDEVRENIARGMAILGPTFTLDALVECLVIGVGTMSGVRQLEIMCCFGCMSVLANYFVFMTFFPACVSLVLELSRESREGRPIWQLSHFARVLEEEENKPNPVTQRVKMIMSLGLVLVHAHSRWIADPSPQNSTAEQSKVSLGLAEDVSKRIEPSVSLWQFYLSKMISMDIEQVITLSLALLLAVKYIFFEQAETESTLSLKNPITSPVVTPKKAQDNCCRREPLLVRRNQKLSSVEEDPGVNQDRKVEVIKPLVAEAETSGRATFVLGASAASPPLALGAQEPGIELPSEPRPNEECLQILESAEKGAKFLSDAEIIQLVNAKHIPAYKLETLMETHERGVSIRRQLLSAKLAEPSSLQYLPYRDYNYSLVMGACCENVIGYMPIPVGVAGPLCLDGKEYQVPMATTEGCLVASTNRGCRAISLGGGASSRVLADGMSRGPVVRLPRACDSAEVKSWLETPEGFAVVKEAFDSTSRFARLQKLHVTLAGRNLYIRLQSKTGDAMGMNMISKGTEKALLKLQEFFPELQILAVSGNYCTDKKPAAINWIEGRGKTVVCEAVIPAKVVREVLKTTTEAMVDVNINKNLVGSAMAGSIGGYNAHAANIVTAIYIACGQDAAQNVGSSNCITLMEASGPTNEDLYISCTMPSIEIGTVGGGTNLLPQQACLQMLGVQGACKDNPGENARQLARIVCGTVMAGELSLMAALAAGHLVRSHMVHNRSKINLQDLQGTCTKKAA
Briefly: Inhibition of HMG-CoA reductase in Sprague-Dawley rat liver microsomes. Details: species or system Microsome. In outline: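 Rat liver microsomes (35 µg/mL) in 100 mM NaH2PO4, 10 mM imidazole, 10 mM EDTA, preincubated with compound in DMSO 0.5 h on ice; 14C-HMG-CoA (0.024 µCi) with 15 mM NADPH and 25 mM DTT added, 0.75 h at 37 °C. Stopped with HCl, lactonized to mevalonolactone, anion-exchange resin separation, scintillation counting; IC50 by curve fit.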

Data set [8] relates to Hepatocyte. Briefly: Ratio of IC50 for cholesterol synthesis in rat myocytes to rat hepatocytes. In kind it is functional.
Data set [9] relates to Cavia porcellus. Briefly: Reduction of LDL level in po dosed Hartley guinea pig plasma after 7 days. In kind it is functional. Particulars: Hartely, 168 h.
In data set [10] the test system is Cavia porcellus. Briefly: Reduction of LDL level in chow fed Hartley guinea pig serum at 20 mg/kg/day, po for 7 days relative to rosuvastatin. Type of data set: functional, Hartely. Details: scale not given: the % may be the effect or the level left. The procedure, abridged: as §2

`CC(C)c1c(C(=O)N(C)[C@H](C)c2ccccc2)nn(-c2ccc(F)cc2)c1CC[C@@H](O)C[C@@H](O)CC(=O)[O-].[Na+]`: the half-inhibitory concentration (IC50) (commonly the midpoint of a concentration-inhibition curve) in data set [1] was determined as 0.0003 µM; in [2] it was 1.9 µM. The % change in cholesterol synthesis vs control at 10 mg/kg in data set [3] was -62%. Further, in [4], the Percent change in cholesterol synthesis vs control at 10 mg/kg is -10%. Besides, the Activity in [5] is given as -11%.
In the case of `CC[C@H](C)C(=O)O[C@H]1C[C@H](O)C=C2C=C[C@H](C)[C@H](CC[C@@H](O)C[C@@H](O)CC(=O)O)[C@H]21` [PRAVASTATIN], in data set [6], the LogP (commonly the decadic logarithm of the partition coefficient of the neutral form, usually between octanol and water) is -0.67. Moreover, the IC50 in data set [7] stood at 0.013 µM; in [1] it was 0.017 µM; in [2] it was 7.6 µM. In data set [8], the “Ratio IC50” value turned out to be 450. Moreover, the 50% effect level in [9] (ED50) was put at a dose of 100 mg/kg.
As for `CC(C)c1nc(N(C)S(C)(=O)=O)nc(-c2ccc(F)cc2)c1/C=C/[C@@H](O)C[C@@H](O)CC(=O)O` [ROSUVASTATIN], the IC50 in [7] is 0.0031 µM; in data set [1] it was 0.0003 µM; in data set [2], 0.25 µM. In [8], the “Ratio IC50” value came out at 830. In data set [3], the % change in cholesterol synthesis vs control at 10 mg/kg was -76%. Also, the Percent change in cholesterol synthesis vs control at 10 mg/kg in [4] is -46%. Besides, the Activity in data set [10] was -42%. Also, the ED50 (in general, the midpoint of the dose-response relation) in [9] is 9.3 mg/kg.

The values are drawn from ChEMBL document CHEMBL1140700, “Substituted pyrazoles as hepatoselective HMG-CoA reductase inhibitors: discovery of (3R,5R)-7-[2-(4-fluoro-phenyl)-4-isopropyl-5-(4-methyl-benzylcarbamoyl)-2H-pyrazol-3-yl]-3,5-dihydroxyheptanoic acid (PF-3052334) as a candidate for the treatment of hypercholesterolemia” (J Med Chem, 2008).
